The values below come from ChEMBL document CHEMBL1131190, “Synthesis of 7-benzylamino-6-chloro-2-piperazino-4-pyrrolidinopteridine and novel derivatives free of positional isomers. Potent inhibitors of cAMP-specific phosphodiesterase and of malignant tumor cell growth” (J Med Chem, 1998).

One assay concerns the target Phosphodiesterase 4 (Homo sapiens, UniProt P27815+Q08499+Q07343+Q08493). Put plainly: Inhibition of cAMP hydrolysis by inhibiting phosphodiesterases (PDE4), isolated from tumor tissue of human large cell lung tumor xenograft LXFL-529, grown in nude mice. Format: protein assay.
Assay [1] is described as follows: Growth inhibition of LXFL529L cells by sulforhodamine B assay, incubation time 3 days and IC50 was calculated survival of treated cells over control cells X 100[T/C%]. Format: functional. The settings on record: Homo sapiens, LXFL 529L, 72 h. The gist of the method:
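LXFL529L cells grown in RPMI 1640 with extra glutamine (300 mg/L), 1% penicillin/streptomycin and 10% newborn calf serum at 37 °C, 5% CO₂, mycoplasma-free. Seeded, grown 24 h, then exposed continuously to drug for 3 d. Sulforhodamine B read-out expressed as % T/C of controls. IC50 from mean ± SEM of two separate assays, each in quadruplicate.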

Each structure is given as a SMILES string.

Regarding `CN1CCN(c2nc(N3CCCC3)c3nc(Cl)c(NCc4ccccc4)nc3n2)CC1`, the values for the IC50 (at Phosphodiesterase 4; in assay [1]) were 3.1 µM and 6.5 µM, respectively.
With `CN(C)c1nc2c(N3CCCC3)nc(Cl)nc2nc1NCc1ccccc1`, the concentration for half-maximal inhibition (IC50) at Phosphodiesterase 4 is 0.65 µM; in assay [1] it was more than 20 µM.
Taken in the same sequence, the figures for `NCCNc1nc(N2CCCC2)c2nc(Cl)c(NCc3ccccc3)nc2n1` were 3.7 µM and 3.2 µM.
Turning to `O=C1CN(c2nc(N3CCCC3)c3nc(Cl)c(NCc4ccccc4)nc3n2)CCN1`, the IC50 against Phosphodiesterase 4 is 4.2 µM; in assay [1], 9.5 µM.
For `CN(C)c1nc2nc(N3CCNCC3)nc(N3CCCC3)c2nc1Cl`, in that order: 0.046 µM and 5.8 µM.
For `Clc1nc2c(NCc3ccccc3)nc(N3CCNCC3)nc2nc1N1CCCC1`, in that order: 0.083 µM and 4 µM.
For `Clc1nc2c(N3CCCC3)nc(N3CCNCC3)nc2nc1NCc1ccccc1`, in that order: 0.016 µM and 2.3 µM.
For `CC(=O)N1CCN(c2nc(N3CCCC3)c3nc(Cl)c(NCc4ccccc4)nc3n2)CC1`, the IC50 was 5.9 µM at Phosphodiesterase 4 and 13 µM in assay [1].
Taken in the same sequence, the figures for `Clc1nc2c(N3CCCC3)nc(N3CCOCC3)nc2nc1NCc1ccccc1` were 2.5 µM and more than 20 µM.
For `CN(C)c1nc2nc(N3CCNCC3)nc(N(C)C)c2nc1Cl`, in that order: 1.2 µM and more than 20 µM.
Taken in the same sequence, the figures for `OCCNc1nc(N2CCCC2)c2nc(Cl)c(NCc3ccccc3)nc2n1` were 2.8 µM and 15.2 µM.
In the case of `Clc1nc2c(N3CCCC3)nc(N3CCNCC3)nc2nc1N1CCCC1`, the values for the IC50 (against Phosphodiesterase 4; in assay [1]) were 0.059 µM and 3.1 µM, respectively.
Taken in the same sequence, the figures for `CN(C)c1nc(N2CCNCC2)nc2nc(NCc3ccccc3)c(Cl)nc12` were 0.3 µM and 5.9 µM.
For `c1ccc(CNc2cnc3c(N4CCCC4)nc(N4CCNCC4)nc3n2)cc1`, the IC50 against Phosphodiesterase 4 is 0.36 µM; in assay [1] it was 7.3 µM.
For `CN(C)c1nc(N2CCCC2)c2nc(Cl)c(NCc3ccccc3)nc2n1`, in that order: 1.8 µM and 11.8 µM.

As usually defined, the IC50 is the midpoint of a concentration-inhibition curve.
